Bioassay records deposited in PubChem by Johns Hopkins Ion Channel Center.
KCNK9 inh = blocks the human KCNK9 two-pore domain potassium channel; 1.2% of 310,000 active; AID 488922; B-score at 10 µM; HEK293 KCNK9, FluxOR thallium flux fluorescence; active compounds read low; Q9NPC2;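 active = ratio B-score over 3 SD below the library mean, with starting fluorescence within 5 SD of its mean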;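 also: negative B-score means less thallium flux so channel inhibition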
KCNQ1 block = inhibitors of human KCNQ1 potassium channel | P51787 | CHO-K1 KCNQ1, FluxOR thallium flux fluorescence; active compounds read high | B-score at 10 µM | 1.3% of 310,000 active | AID 2642;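 active = compounds whose thallium flux B-score, printed positive for inhibition, exceeds three library SD while starting fluorescence stays within three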;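 also: channel opened by potassium depolarization with thallium stimulus after 20 min compound exposure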
Kir21 block = blocks the mouse Kir2.1 inward-rectifier potassium channel | HEK293-Kir2.1, FluxOR thallium flux fluorescence; active compounds read low | B-score at 10 µM | 0.85% of 310,000 active | AID 1672;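 active = fluorescence ratio B-score at or below minus 3 SD of library scores, with starting-brightness B-score within 2 SD, cut at about -4.2 in these data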;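 also: channel flux triggered by added potassium and thallium sulfate stimulus; B-score of peak minus minimum fluorescence over baseline after thallium stimulus; more negative B-score means stronger Kir2.1 block with less thallium influx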
Target sequence (P35561 whole entry, looked up): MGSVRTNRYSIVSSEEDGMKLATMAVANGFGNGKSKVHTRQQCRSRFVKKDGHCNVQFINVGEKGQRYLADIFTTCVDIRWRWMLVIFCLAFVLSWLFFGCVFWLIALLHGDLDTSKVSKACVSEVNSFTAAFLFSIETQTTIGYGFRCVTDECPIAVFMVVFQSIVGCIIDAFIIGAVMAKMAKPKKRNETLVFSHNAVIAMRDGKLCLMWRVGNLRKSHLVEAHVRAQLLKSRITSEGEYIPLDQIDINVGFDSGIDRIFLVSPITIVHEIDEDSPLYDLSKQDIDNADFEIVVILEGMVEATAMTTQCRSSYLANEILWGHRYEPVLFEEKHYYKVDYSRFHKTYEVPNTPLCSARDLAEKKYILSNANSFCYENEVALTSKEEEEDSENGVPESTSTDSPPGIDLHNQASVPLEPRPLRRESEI
KCNQ1 act = potentiates or activates the human KCNQ1 potassium channel; P51787; 0.35% of 310,000 active; CHO-K1 KCNQ1, thallium flux FluxOR fluorescence; active compounds read high; B-score at 10 µM;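 active = fluorescence ratio B-score, a plate-corrected score, at least three library SD, with initial intensity B-score within 5 SD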
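Assay system: CHO-K1 cells stably expressing KCNQ1. Medium: assay buffer for compound exposure, DMSO matched across wells. Timing: 37 °C overnight plating, 90-min dark dye load, 20-min compound pretreatment. Signal: kinetic FluxOR fluorescence, 10 s baseline plus 110 s post-stimulus.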
KCNK3 block = human KCNK3 channel inhibition, primary screen; O14649; CHO-KCNK3 thallium flux, FluxOR fluorescence; active compounds read low; B-score at 10 µM; 0.84% of 340,000 active;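 active = B-score under library mean minus 4 SD, starting fluorescence ratio at most library mean plus 5 SD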;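 also: more negative B-score means stronger inhibition of thallium flux through KCNK3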
hERG rescue = compounds protecting human hERG from proarrhythmic drug block. CHO-hERG, FluxOR thallium flux, dofetilide IC70 present. Q12809. AID 1511. 0.51% of 310,000 active. activation (rescue from dofetilide block), less the hit threshold, % at 10 µM;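 active = activation above the mean of controls blocked by dofetilide plus 5 SD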;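 also: thallium influx through hERG after potassium depolarization seen as dye fluorescence rise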
KCNK9 inh conf = confirmation of human KCNK9 potassium channel inhibitors; shares compounds with KCNK9 inh; HEK293 KCNK9 cells, FluxOR thallium flux fluorescence; inhibition, % at 10 µM; 43% of 4,900 active; AID 492992;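 active = thallium signal inhibited by more than 5 SD of the compound-free buffer control wells, on both duplicate plates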;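 also: 0% = assay buffer control wells without compound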
Kir21 sel = selectivity of KCNK9 modulators against mouse Kir2.1. shares compounds with KCNK9 inh. inhibition, % at 10 µM. Kir2.1 cells, FluxOR thallium flux fluorescence. AID 492993. 4% of 4,900 active;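 active = thallium signal drop more than 5 SD beyond the mean of the no-compound control wells, seen in both duplicate plates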;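 also: signal is fluorescence rise after thallium addition divided by baseline fluorescence; plate controls were assay buffer only for no effect and full block by chlorpromazine control for full effect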
HEK293 Tl ctr = second check of KCNK9 modulator effects in non-induced HEK293 cells; shares compounds with KCNK9 inh; FluxOR thallium flux; inhibition, % at 10 µM; 40% of 4,900 active; AID 492997;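 active = thallium signal drop beyond 5 SD of the untreated control mean, on both duplicate plates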;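 also: plate controls were buffer only IC0 wells for no effect and SID17386958 at its maximal inhibitory level for full effect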
Active calls of the source: *. Shown are actives, neighbours in structure and some others; about 3.8% of the full set was active somewhere.

Results for COc1ccc(-n2c(C)cc(C(=O)CN3C(=O)c4ccccc4C3=O)c2C)cc1 ?
KCNK9 inh: inactive; KCNQ1 block: inactive; Kir21 block: 0.76; KCNQ1 act: inactive; KCNK3 block: inactive; hERG rescue: -5.9

What do the screens show for `O=C(COC(=O)/C=C/c1ccccc1[N+](=O)[O-])NNC(=O)c1ccc(F)cc1`?
KCNK3 block: inactive

What do the screens show for `Cc1nnc(SCC(=O)Nc2cc(C(N)=O)cc(C(N)=O)c2)n1-c1ccccc1`?
KCNK9 inh: inactive; KCNQ1 block: inactive; Kir21 block: 1.64; KCNQ1 act: inactive; KCNK3 block: inactive; hERG rescue: -2.9

Results for COC(=O)c1sccc1NC(=S)N1CCCCC1C (stereo not given) ?
KCNK9 inh: inactive; KCNQ1 block: inactive; Kir21 block: 0.04; KCNQ1 act: inactive; KCNK3 block: inactive; hERG rescue: -13.7; KCNK9 inh conf: inactive; Kir21 sel: inactive; HEK293 Tl ctr: inactive

What do the screens show for `CC1CCC(NC(=O)c2nn(C)c3c2CSc2ccccc2-3)CC1` (stereo not given)?
KCNK9 inh: inactive; KCNQ1 block: inactive; Kir21 block: 0.16; KCNQ1 act: inactive; KCNK3 block: inactive; hERG rescue: -6.3

How did O=C(C[n+]1ccccc1)Nc1ccccc1C(=O)O do in these assays?
KCNK9 inh: inactive; KCNQ1 block: inactive; Kir21 block: -0.33; KCNQ1 act: inactive; KCNK3 block: inactive; hERG rescue: -4.6

What do the screens show for `CCN(C(=O)COC(=O)COc1ccc(Cl)c(C)c1)C1CCS(=O)(=O)C1` (stereo not given)?
KCNK3 block: inactive

Results for CCOC(=O)[C@@H]1[C@H]2COc3ccccc3[C@H]2N2C(=O)N(c3ccc(C(F)(F)F)cc3)C(=O)[C@]12C ?
KCNK9 inh: -8.64*; KCNQ1 block: inactive; Kir21 block: -0.6; KCNQ1 act: inactive; KCNK3 block: inactive; hERG rescue: -11.7; KCNK9 inh conf: 52.5%*; Kir21 sel: inactive; HEK293 Tl ctr: 34.0%*

Results for CC(C)Nc1nnc(SC(C)C(=O)Nc2ccc(Cl)cn2)s1 (stereo not given) ?
KCNK9 inh: inactive; KCNQ1 block: inactive; Kir21 block: -1.51; KCNQ1 act: inactive; KCNK3 block: inactive; hERG rescue: -14.0

Results for CCOc1ccc(C)cc1S(=O)(=O)n1cnc2ccccc21 ?
KCNK9 inh: inactive; KCNQ1 block: inactive; Kir21 block: 0.63; KCNQ1 act: inactive; KCNK3 block: inactive; hERG rescue: -7.9

How did COc1cc2c(cc1OC)CC(=O)NC=C2 do in these assays?
KCNK9 inh: inactive; KCNQ1 block: inactive; Kir21 block: -0.36; KCNQ1 act: inactive; KCNK3 block: inactive; hERG rescue: 0.8

How did COCCNC(=S)N(CCc1c(C)[nH]c2ccccc12)Cc1ccco1 do in these assays?
KCNK9 inh: inactive; KCNQ1 block: inactive; Kir21 block: -4.66*; KCNQ1 act: inactive; KCNK3 block: inactive; hERG rescue: -5.7; KCNK9 inh conf: inactive; Kir21 sel: inactive; HEK293 Tl ctr: inactive

Results for Cc1cc(C2(c3ccc(O)c(C)c3)OC(=O)c3ccccc32)ccc1O ?
KCNK9 inh: -12.2*; KCNQ1 block: inactive; Kir21 block: -2.01; KCNQ1 act: inactive; KCNK3 block: inactive; hERG rescue: -5.8; KCNK9 inh conf: 55.0%*; Kir21 sel: inactive; HEK293 Tl ctr: inactive

Results for CCOc1ccccc1N1CC(C(=O)Nc2cc(S(C)(=O)=O)ccc2Cl)CC1=O (stereo not given) ?
KCNK9 inh: inactive; KCNQ1 block: inactive; Kir21 block: 1.7; KCNQ1 act: inactive; KCNK3 block: inactive; hERG rescue: -8.9

Results for Cc1ccc2sc(N(CCN(C)C)C(=O)c3ccc4ccccc4c3)nc2c1C ?
KCNK9 inh: inactive; KCNQ1 block: inactive; Kir21 block: 0.72; KCNQ1 act: inactive; KCNK3 block: inactive; hERG rescue: -11.8; KCNK9 inh conf: inactive; Kir21 sel: inactive; HEK293 Tl ctr: inactive

How did COc1ccccc1CN(C)CC(=O)Nc1ccc(Cl)cc1C(F)(F)F do in these assays?
KCNK9 inh: -14.3*; KCNQ1 block: inactive; Kir21 block: -3.51; KCNQ1 act: inactive; KCNK3 block: inactive; hERG rescue: -9.8; KCNK9 inh conf: 49.0%*; Kir21 sel: inactive; HEK293 Tl ctr: 42.5%*

Results for Cc1cc(Cl)c(OCCOCCN2CCN(C)CC2)c(Br)c1 ?
KCNK9 inh: inactive; KCNQ1 block: inactive; Kir21 block: -0.05; KCNQ1 act: inactive; KCNK3 block: inactive; hERG rescue: -7.9

Results for COc1cc(NS(=O)(=O)c2cc(NC(C)=O)ccc2OC)c(OC)cc1NC(=O)c1ccccc1 ?
KCNK3 block: inactive

What do the screens show for `O=S(=O)(c1cccc2nsnc12)N1CCN(C/C=C\c2ccccc2)CC1`?
KCNK9 inh: inactive; KCNQ1 block: inactive; Kir21 block: -0.5; KCNQ1 act: inactive; KCNK3 block: inactive; hERG rescue: -11.4; KCNK9 inh conf: inactive; Kir21 sel: inactive; HEK293 Tl ctr: inactive

How did O=C(NCCCc1ccccc1)c1cc(COc2ccc(F)cc2Cl)on1 do in these assays?
KCNK9 inh: inactive; KCNQ1 block: 6*; Kir21 block: -1.14; KCNQ1 act: inactive; KCNK3 block: inactive; hERG rescue: -8.0; KCNK9 inh conf: inactive; Kir21 sel: inactive; HEK293 Tl ctr: inactive

What do the screens show for `c1ccc(C2CCCN(Cc3nc(CC4CC4)no3)CC2)cc1` (stereo not given)?
KCNK9 inh: inactive; KCNQ1 block: inactive; Kir21 block: 1.87; KCNQ1 act: inactive; KCNK3 block: inactive; hERG rescue: -11.8; KCNK9 inh conf: inactive; Kir21 sel: inactive; HEK293 Tl ctr: inactive
